Test results from ChEMBL document CHEMBL1165862, “Synthesis and pharmacological evaluation of novel 5-substituted-1-(phenylsulfonyl)-2-methylbenzimidazole derivatives as anti-inflammatory and analgesic agents” (Eur J Med Chem, 2010).

Assays:
Rattus norvegicus [1] = experiment: Antiinflammatory activity in Sprague-Dawley rat assessed as reduction of carrageenan-induced paw edema at 200 mg/kg, po administered 30 mins before carrageenan challenge measured after 1 hr by mercury displacement method relative to control; type: functional; design: scale not given: the % may be the effect or the level left
Summary of the method: (§1)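 Rats (150–230 g; groups of six), paw edema induced with 1.0% carrageenan. Compounds given p.o. as suspensions in 2% sodium CMC 30 min before carrageenan, test compounds at 200 mg/kg and indomethacin standard at 50 mg/kg; 2% CMC served as control. Paw volume measured by mercury-displacement plethysmography. Mean ± SEM of six animals.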

Rattus norvegicus [2] = experiment: Gastrointestinal toxicity in Sprague-Dawley rat assessed as lengths of longest diameters of lesions at 20 mg/kg, po after 6 hrs; type: organism-based; design: dose 20 mg/kg, route oral; settings: in vivo
Summary of the method: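 SD rats of either sex (150–200 g), groups of six; dosed orally in 0.1% Tween 80, vehicle as control. Stomachs taken 6 h later, ligated and stored overnight in 2% v/v formol saline. Next day opened along greater curvature, washed in warm water and viewed under 3-fold magnifier. Longest lesion diameters summed per animal as total lesion score (mm); group mean ± SEM.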

Mus musculus = experiment: Analgesic activity in albino mouse assessed as protection against acetic acid-induced writhing at 100 mg/kg, po administered 30 mins prior to acetic acid challenge measured after 15 mins; type: functional
Summary of the method: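 Albino mice of either sex, 20–25 g, groups of six. Dosed orally as suspension in 2% CMC 30 min before i.p. acetic acid (0.6% v/v in distilled water, 1 mL/kg); controls given 2% CMC alone, standard acetyl salicylic acid. Writhes per animal counted for 15 min; activity expressed as percentage protection. Mean ± SEM, n = 6.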

Rattus norvegicus [3] = experiment: Antiinflammatory activity in Sprague-Dawley rat assessed as reduction of carrageenan-induced paw edema at 50 mg/kg, po administered 30 mins before carrageenan challenge measured after 1 hr by mercury displacement method relative to control; type: functional; design: scale not given: the % may be the effect or the level left; summary of the method: as §1

## Cc1nc2cc(NCc3ccccc3Cl)ccc2n1S(=O)(=O)c1ccccc1
Rattus norvegicus [1]
  Activity: 8.6%

## Cc1nc2cc(Nc3ccc(N)cc3)ccc2n1S(=O)(=O)c1ccccc1
Rattus norvegicus [1]
  Activity: 39.7%
Rattus norvegicus [2]
  Activity: 16 mm
Mus musculus
  Activity: 56.9%

## CCNc1ccc2c(c1)nc(C)n2S(=O)(=O)c1ccccc1
Rattus norvegicus [1]
  Activity: 7.2%

## CCCCNc1ccc2c(c1)nc(C)n2S(=O)(=O)c1ccccc1
Rattus norvegicus [1]
  Activity: 7.9%

## Cc1nc2cc(Nc3ccc([N+](=O)[O-])cc3)ccc2n1S(=O)(=O)c1ccccc1
Rattus norvegicus [1]
  Activity: 10.6%

## Cc1nc2cc(NCc3ccc([N+](=O)[O-])cc3)ccc2n1S(=O)(=O)c1ccccc1
Rattus norvegicus [1]
  Activity: 10.8%

## CCCNc1ccc2c(c1)nc(C)n2S(=O)(=O)c1ccccc1
Rattus norvegicus [1]
  Activity: 7.7%

## Cc1nc2cc(Nc3ccccc3N)ccc2n1S(=O)(=O)c1ccccc1
Rattus norvegicus [1]
  Activity: 37%
Rattus norvegicus [2]
  Activity: 14 mm
Mus musculus
  Activity: 55.3%

## Cc1nc2cc(Nc3ccccc3[N+](=O)[O-])ccc2n1S(=O)(=O)c1ccccc1
Rattus norvegicus [1]
  Activity: 10.2%

## Cc1nc2cc(NCc3ccc(Cl)cc3)ccc2n1S(=O)(=O)c1ccccc1
Rattus norvegicus [1]
  Activity: 9.2%

## Cc1nc2cc(NCc3ccc(N)cc3)ccc2n1S(=O)(=O)c1ccccc1
Rattus norvegicus [1]
  Activity: 33.7%
Rattus norvegicus [2]
  Activity: 15 mm

## CNc1ccc2c(c1)nc(C)n2S(=O)(=O)c1ccccc1
Rattus norvegicus [1]
  Activity: 6.7%

## CC(=O)Oc1ccccc1C(=O)O [ASPIRIN]
Mus musculus
  Activity: 57.8%

## COc1ccc2c(c1)c(CC(=O)O)c(C)n2C(=O)c1ccc(Cl)cc1 [INDOMETHACIN]
Rattus norvegicus [2]
  Activity: 26 mm
Rattus norvegicus [3]
  Activity: 43.4%
